Experiments:
Plasmodium falciparum [1] = assay: Resistance index, ratio of IC50 for chloroquine-resistant Plasmodium falciparum K1 to IC50 for chloroquine-sensitive Plasmodium falciparum 3D7; format: functional
Plasmodium falciparum [2] = assay: Antiplasmodial activity against chloroquine-resistant Plasmodium falciparum W2 after 24 hrs by [3H]hypoxanthine incorporation assay; format: functional, organism-based
Method in brief: (§1)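 Antiplasmodial testing was done at the Swiss Tropical and Public Health Institute. Chloroquine, the reference drug, was tested as its diphosphate salt.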

Plasmodium falciparum [3] = assay: Antiplasmodial activity against chloroquine-resistant Plasmodium falciparum K1 after 24 hrs by [3H]hypoxanthine incorporation assay; format: functional, organism-based; method in brief: as §1
Plasmodium falciparum [4] = assay: Antiplasmodial activity against chloroquine-sensitive Plasmodium falciparum 3D7 after 24 hrs by [3H]hypoxanthine incorporation assay; format: functional, organism-based; method in brief: as §1
Plasmodium berghei = assay: Antimalarial activity against Plasmodium berghei ANKA infected in C57BL/6 mouse assessed as reduction in parasitemia at 15 mg/kg, po qd for 4 days measured on day 7 by light microscopic analysis relative to control; format: functional; set-up: scale not given: the % may be the effect or the level left

Structure (SMILES) | Ratio IC50 (Plasmodium falciparum [1]) | IC50 (Plasmodium falciparum [2]) [µM] | IC50 (Plasmodium falciparum [3]) [µM] | IC50 (Plasmodium falciparum [4]) [µM] | Activity (Plasmodium berghei) [%]
CC(C)(C)n1nnnc1C(NCCCCNc1ccnc2cc(Cl)ccc12)c1ccccc1 (configuration not stated) | 4 | 0.02 | 0.008 | 0.002 | –
Clc1ccc2c(NCCNC(c3ccccc3)c3nnn[nH]3)ccnc2c1 (configuration not stated) | – | – | 14.9 | – | –
COc1ccc(C(NCCNc2ccnc3cc(Cl)ccc23)c2nnn[nH]2)cc1 (configuration not stated) | – | – | 13.2 | – | –
CCN(CC)CCCC(C)Nc1ccnc2cc(Cl)ccc12 (configuration not stated) [CHLOROQUINE] | – | – | – | – | 90.6

Reference: ChEMBL document CHEMBL3098028, “Synthesis and in vitro and in vivo pharmacological evaluation of new 4-aminoquinoline-based compounds” (ACS Med Chem Lett, 2013)
